KDM4C inh – inhibitors of human demethylase GASC-1 KDM4C; Q9H3R0; GST-KDM4C 2-372, H3K9me3 peptide, LANCE TR-FRET; inhibition, % at 12.5 µM; actives 0.15% (n = 96,000);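 active = mean replicate inhibition above about 25%, with at least 55% of replicates also reaching it, limit read from the data, passing the limit was not always enough; inconclusive = only one of those two conditions met; inactive = neither condition met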
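reagent = H3K9me3 peptide substrate, Fe(II), 2-oxoglutarate | system = GST-tagged GASC-1 (JMJD2C) catalytic fragment, aa 2-372 | amount = enzyme final amount 10 nM | read-out = Fall in 671/618 emission ratio as inhibition | medium = HEPES buffer, pH 7.5, plus ascorbate | schedule = 30 min reaction, 60 min detection, RT | measured by = LANCE TR-FRET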
Pf Dd2 growth – blocks growth of Plasmodium falciparum Dd2 parasites. P. falciparum Dd2 growth, SYBR Green, 72 h; hits give low values. activity change, % at 10 µM. actives 2.3% (n = 94,000). AID 1159554; in the data active = activity change below about -80%; inconclusive = no clear call, values can overlap the other calls
IDH1 mut inh – inhibitors of human IDH1 R132H; IDH1 R132H reductase, diaphorase/resazurin fluorescence, 60 min; O75874; actives 0.18% (n = 70,000); inhibition, % at 10 µM; AID 624101; in the data active = inhibition above about 34%; inconclusive = no clear call, values can overlap the other calls; inactive = below about 11%;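 also: 0% = DMSO and 100% = no enzyme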
Target sequence (O75874 whole entry R132H): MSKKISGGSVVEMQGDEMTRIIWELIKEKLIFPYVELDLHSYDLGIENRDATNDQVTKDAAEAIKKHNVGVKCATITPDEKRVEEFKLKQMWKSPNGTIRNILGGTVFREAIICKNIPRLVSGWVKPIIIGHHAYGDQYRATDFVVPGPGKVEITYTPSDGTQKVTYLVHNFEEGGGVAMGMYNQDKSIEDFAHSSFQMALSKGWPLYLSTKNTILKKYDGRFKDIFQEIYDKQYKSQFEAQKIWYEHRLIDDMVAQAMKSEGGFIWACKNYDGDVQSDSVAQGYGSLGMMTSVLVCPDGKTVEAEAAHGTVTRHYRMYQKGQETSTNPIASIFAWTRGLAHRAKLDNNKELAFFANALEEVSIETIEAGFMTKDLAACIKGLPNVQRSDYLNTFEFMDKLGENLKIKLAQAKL
Numbers without * were called inactive; ? = inconclusive; · = no result shown. The entries come from a sample that favours hits as a whole.

SMILES | KDM4C inh | Pf Dd2 growth | IDH1 mut inh
CC(C)NC(=O)N1[C@@H](C#N)[C@@H](c2ccc(C#CC3CCCC3)cc2)[C@@H]1CO | -0.2 | -7.5 | ·
COc1ccc(S(=O)(=O)N(C)C[C@H]2OCCCC[C@@H](C)Oc3ccc(NC(=O)Nc4cccc5ccccc45)cc3C(=O)N([C@H](C)CO)C[C@H]2C)cc1 | -7.4 | -82.2* | ·
COc1ccc(S(=O)(=O)N2CC[C@H]3[C@H](CO)Nc4ccc(C#Cc5ccccc5OC)cc4[C@H]32)cc1 | 5.5 | -25.9 | ·
C/C=C/c1ccc([C@H]2[C@@H](CO)N(CC3CC3)[C@@H]2CNC(=O)NC(C)C)cc1 | 1.2 | -5.7 | ·
CO[C@H]1CN(C)C(=O)c2cc(NS(=O)(=O)c3ccccc3Cl)ccc2OC[C@@H](C)NC[C@@H]1C | 1.1 | 20.5 | -0.1
O=C(c1ccncc1)N1CC(=O)N2[C@H](C1)[C@@H](c1ccc(-c3cccnc3)cc1)[C@@H]2CO | 0.3 | -86.1* | ·
CCCN1C[C@H](C)[C@@H](OC)CN(C)C(=O)c2cc(NC(=O)c3ccccc3F)ccc2OC[C@H]1C | 0.1 | -43.2 | 0.2
C[C@@H]1CN([C@H](C)CO)C(=O)c2cc(C#CCc3ccccc3)cnc2O[C@H]1CN(C)CC1CCOCC1 | -1.0 | -63.4 | -2.1
C[C@@H]1CN([C@H](C)CO)C(=O)c2cc(C#Cc3ccccn3)cnc2O[C@H]1CN(C)CC1CCCC1 | 1.5 | 45.6 | 0.0
O=C(C[C@H]1CC[C@@H]2[C@H](COC[C@H](O)CN2Cc2cc(F)cc(F)c2)O1)Nc1nccs1 | 0.7 | -26.3 | ·
COc1ccc(S(=O)(=O)Nc2cccc3c2O[C@H](CN(C)Cc2ccc(-c4ccccc4)cc2)[C@H](C)CN([C@H](C)CO)C3=O)cc1 | -2.7 | -46.1 | 0.4
N#C[C@@H]1[C@@H](c2ccc(C#Cc3ccc(F)cc3)cc2)[C@H](CO)N1C(=O)C1CCCC1 | -4.3 | -86.0* | ·
O=C(C[C@@H]1C[C@@H]2c3cc(NC(=O)c4cccnc4)ccc3O[C@@H]2[C@H](CO)O1)NCC1CC1 | 2.1 | 12.1 | -0.4
C[C@@H]1CCCCO[C@@H](CN(C)S(=O)(=O)c2ccc(F)cc2)[C@H](C)CN([C@H](C)CO)C(=O)c2cc(NC(=O)NC3CCCCC3)ccc2O1 | -0.2 | -72.0 | ·
C[C@@H]1CN([C@@H](C)CO)C(=O)c2cc(NC(=O)c3ccccc3)ccc2O[C@@H](C)CCCCO[C@@H]1CN(C)S(=O)(=O)c1ccc(Cl)cc1 | 11.8 | -86.4* | 0.7
COc1ccc2c3c(n(C)c2c1)[C@H](CO)NCC31CN(CC2CC2)C1 | 1.1 | 8.6 | ·
COc1ccc2c3c(n(C)c2c1)[C@H](CO)NCC31CCN(Cc2ccccc2Cl)CC1 | 1.0 | -84.6* | ·
CCCC#Cc1cnc2c(c1)C(=O)N([C@H](C)CO)C[C@@H](C)[C@@H](CN(C)C(=O)Nc1cccc(F)c1)O2 | 7.3 | -36.0 | 0.2
O=C(C[C@H]1CC[C@@H]2NC[C@@H](O)COC[C@H]2O1)NC1Cc2ccccc2C1 | -0.4 | · | ·
CCCN(C)C[C@@H]1OCCCC[C@@H](C)Oc2ccc(NS(=O)(=O)c3ccc(C)cc3)cc2C(=O)N([C@H](C)CO)C[C@H]1C | -1.7 | -88.6* | 3.9
C[C@H]1CCCCO[C@H](CN(C)C(=O)Nc2ccc(C(F)(F)F)cc2)[C@@H](C)CN([C@@H](C)CO)C(=O)c2cc(NC(=O)NC3CCCCC3)ccc2O1 | 0.2 | -87.4* | 1.1
C[C@@H]1CCCCO[C@H](CN(C)Cc2ccc(C(=O)Nc3ccccc3N)cc2)[C@@H](C)CN([C@H](C)CO)C(=O)c2cc(NS(=O)(=O)c3ccc(F)cc3)ccc2O1 | 1.9 | ? | ·
COc1ccc(S(=O)(=O)N(C)C[C@H]2OCCCC[C@@H](C)Oc3ccc(NC(=O)Nc4ccc(F)cc4)cc3C(=O)N([C@@H](C)CO)C[C@H]2C)cc1 | -0.3 | -75.6 | ·
O=C(c1cccnc1)N1CC(=O)N2[C@@H](CO)[C@H](c3ccc(-c4cccnc4)cc3)[C@@H]2C1 | -0.2 | 36.8 | ·
O=C(Nc1ccccc1)N1CCCCN2[C@H](C1)[C@@H](c1ccc(C#Cc3ccccc3)cc1)[C@@H]2CO | -1.4 | -29.1 | ·
Cc1ccc(S(=O)(=O)Nc2ccc3c(c2)C(=O)N([C@@H](C)CO)C[C@@H](C)[C@H](CN(C)S(=O)(=O)c2ccc(Cl)cc2)OCCCC[C@@H](C)O3)cc1 | -1.0 | -43.1 | ·

Source: PubChem BioAssay
